Starred links: 1 amine or outer side, 2 acyl side, 3 side chain; linkers in the order of their positions; H or OH if unused. Residues, ends and D or L forms follow the SMILES beside them. *: point of attachment. X1 = c1ccc2c(N3CCN(*)CC3)nsc2c1; NH(3-MeOPh) = COc1cccc(N*)c1; X4 = COc1cccc(NC(=S)*)c1; X5 = COc1ccccc1NC(=S)*; Boc = CC(C)(C)OC(=O)*; CO = O=C([*:1])[*:2]
Tests used:
Aspergillus niger = experiment: Antifungal activity against Aspergillus niger at 50 ug/mL incubated for 3 days by agar well diffusion method; format: functional; details: 72 h, read-out: IZ
Summary of the method: (§1)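 Fungal growth inhibition measured by agar well diffusion, with bavistin as the reference. Records the mean inhibition-zone diameter (mm) around each well.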

Staphylococcus = experiment: Antibacterial activity against Coagulase positive Staphylococcus at 50 ug/mL incubated for 24 hrs by agar well diffusion method; format: functional; details: read-out: IZ
Summary of the method: (§2)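 Agar well diffusion against the bacterial isolate, with streptomycin as the reference drug. Read-out is the average diameter (mm) of the growth-inhibition zone around the well.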

Xanthomonas oryzae = experiment: Antibacterial activity against Xanthomonas oryzae at 50 ug/mL incubated for 24 hrs by agar well diffusion method; format: functional; details: read-out: IZ
Urease = Urease (Canavalia ensiformis, UniProt P07374); experiment: Inhibition of jack bean urease assessed as reduction in ammonia production incubated at 30 degC for 15 mins by indophenol method
Summary of the method: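 Inhibition of jack bean urease, with thiourea as the reference standard. IC50 values are the average of triplicate runs.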

Fusarium oxysporum = experiment: Antifungal activity against Fusarium oxysporum at 50 ug/mL incubated for 3 days by agar well diffusion method; format: functional; details: 72 h, read-out: IZ; summary of the method: as §1
Escherichia coli = experiment: Antibacterial activity against Escherichia coli at 50 ug/mL incubated for 24 hrs by agar well diffusion method; format: functional; details: read-out: IZ; summary of the method: as §2
Fusarium verticillioides = experiment: Antifungal activity against Fusarium moniliforme at 50 ug/mL incubated for 3 days by agar well diffusion method; format: functional; details: 72 h, read-out: IZ; summary of the method: as §1
[1] = Antiglycation activity using bovine serum albumin incubated at 37 degC for 7 days by spectrofluorimetry; format: physicochemical
Summary of the method: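 Glycation of bovine serum albumin, with rutin as the reference standard. IC50 values are averages of triplicate runs.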

Aspergillus flavus = experiment: Antifungal activity against Aspergillus flavus at 50 ug/mL incubated for 3 days by agar well diffusion method; format: functional; details: 72 h, read-out: IZ; summary of the method: as §1
[2] = Inhibition of sheep stomach parietal cells gastric H+/K+-ATPase activity assessed as reduction in inorganic phosphorus production by Fiske Subbarow's method; format: tissue-based, Ovis aries
Summary of the method: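 Inhibition of purified H+/K+-ATPase, with omeprazole as the reference. IC50 is the mean of triplicate runs.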

Sequence of Urease (P07374 whole entry): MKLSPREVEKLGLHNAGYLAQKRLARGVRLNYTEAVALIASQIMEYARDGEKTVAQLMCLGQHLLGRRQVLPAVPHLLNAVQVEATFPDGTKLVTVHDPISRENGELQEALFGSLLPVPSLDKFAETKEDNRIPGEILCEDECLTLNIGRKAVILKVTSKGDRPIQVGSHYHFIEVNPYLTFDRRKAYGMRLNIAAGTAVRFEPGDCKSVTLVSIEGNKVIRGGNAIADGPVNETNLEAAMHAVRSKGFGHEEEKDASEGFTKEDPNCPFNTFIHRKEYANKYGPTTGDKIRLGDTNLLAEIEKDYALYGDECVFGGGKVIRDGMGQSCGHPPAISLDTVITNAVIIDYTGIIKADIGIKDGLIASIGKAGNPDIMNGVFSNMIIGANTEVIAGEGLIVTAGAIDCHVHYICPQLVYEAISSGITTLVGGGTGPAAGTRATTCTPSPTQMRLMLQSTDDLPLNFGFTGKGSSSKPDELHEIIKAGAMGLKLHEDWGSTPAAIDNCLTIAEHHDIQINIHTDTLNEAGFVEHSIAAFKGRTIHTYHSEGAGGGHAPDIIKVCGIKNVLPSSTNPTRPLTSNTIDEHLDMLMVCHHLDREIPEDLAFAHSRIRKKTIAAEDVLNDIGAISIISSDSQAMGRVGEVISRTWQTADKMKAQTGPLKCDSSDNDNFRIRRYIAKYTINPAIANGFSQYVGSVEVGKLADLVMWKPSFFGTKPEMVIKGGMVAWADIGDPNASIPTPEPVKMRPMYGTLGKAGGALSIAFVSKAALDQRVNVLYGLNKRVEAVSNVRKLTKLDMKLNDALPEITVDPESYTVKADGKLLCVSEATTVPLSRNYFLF

| Compound | zone of inhibition at 50 µg/mL (Aspergillus niger) [mm] | zone of inhibition at 50 µg/mL (Staphylococcus) [mm] | zone of inhibition at 50 µg/mL (Xanthomonas oryzae) [mm] | IC50 (Urease) [µM] | zone of inhibition at 50 µg/mL (Fusarium oxysporum) [mm] | zone of inhibition at 50 µg/mL (Escherichia coli) [mm] | zone of inhibition at 50 µg/mL (Fusarium verticillioides) [mm] | IC50 [1] [µM] | zone of inhibition at 50 µg/mL (Aspergillus flavus) [mm] | IC50 [2] | IC50 ([2]; read-out: IC50) [µM] |
| --- | --- | --- | --- | --- | --- | --- | --- | --- | --- | --- | --- |
| CC(C)[C@H](NC(=O)CNC(=O)[C@H](Cc1ccccc1)NC(=O)CNC(=O)OC(C)(C)C)C(=O)N1CCC[C@H]1C(=O)N1CCN(c2nsc3ccccc23)CC1 (Boc-GFGVP-X1) | 6 | 6 | 7 | 255 | 7 | 8 | 7 | 235 | 7 | Not Active | – |
| COc1cccc(NC(=S)NCC(=O)N[C@@H](Cc2ccccc2)C(=O)NCC(=O)N[C@H](C(=O)N2CCC[C@H]2C(=O)N2CCN(c3nsc4ccccc34)CC2)C(C)C)c1 (X4-GFGVP-X1) | 24 | 20 | 19 | 19 | 23 | 21 | 24 | 20 | 23 | – | 38 |
| COc1cccc(NC(=S)NCC(=O)N[C@H](C(=O)NCC(=O)N[C@H](C(=O)N2CCC[C@H]2C(=O)N2CCN(c3nsc4ccccc34)CC2)C(C)C)C(C)C)c1 (X4-GVGVP-X1) | 16 | 18 | 16 | 23 | 19 | 17 | 19 | 23 | 18 | – | 36 |
| COc1ccccc1NC(=S)NCC(=O)N[C@@H](Cc1ccccc1)C(=O)NCC(=O)N[C@H](C(=O)N1CCC[C@H]1C(=O)N1CCN(c2nsc3ccccc23)CC1)C(C)C (X5-GFGVP-X1) | 24 | 24 | 22 | 18 | 24 | 24 | 26 | 19 | 25 | – | 46 |
| COc1ccccc1NC(=S)NCC(=O)N[C@H](C(=O)NCC(=O)N[C@H](C(=O)N1CCC[C@H]1C(=O)N1CCN(c2nsc3ccccc23)CC1)C(C)C)C(C)C (X5-GVGVP-X1) | 20 | 20 | 19 | 20 | 22 | 21 | 23 | 20 | 22 | – | 40 |
| COc1cccc(NC(=O)NCC(=O)N[C@@H](Cc2ccccc2)C(=O)NCC(=O)N[C@H](C(=O)N2CCC[C@H]2C(=O)N2CCN(c3nsc4ccccc34)CC2)C(C)C)c1 ({NH(3-MeOPh)-CO}-GFGVP-X1) | 20 | 20 | 18 | 23 | 22 | 19 | 22 | 23 | 21 | – | 48 |
| COc1cccc(NC(=O)NCC(=O)N[C@H](C(=O)NCC(=O)N[C@H](C(=O)N2CCC[C@H]2C(=O)N2CCN(c3nsc4ccccc34)CC2)C(C)C)C(C)C)c1 ({NH(3-MeOPh)-CO}-GVGVP-X1) | 15 | 14 | 13 | 25 | 18 | 15 | 18 | 25 | 17 | – | 38 |
| C[C@@H]1O[C@@H](OC[C@H]2O[C@@H](Oc3c(-c4ccc(O)c(O)c4)oc4cc(O)cc(O)c4c3=O)[C@H](O)[C@@H](O)[C@@H]2O)[C@H](O)[C@H](O)[C@H]1O [RUTIN] | – | – | – | – | – | – | – | 41.9 | – | – | – |

Source: ChEMBL document CHEMBL3352339, “Implications of N-capped urea/thiourea and C-capped 3-(1-piperazinyl)-1,2-benzisothiazole with bridging Gly-Val/Phe-Gly-Val-Pro as therapeutic targets” (Eur J Med Chem, 2014)
